Laboratory results: ChEMBL document CHEMBL5661977, “BI 6727, a Polo-like kinase inhibitor with improved pharmacokinetic profile and broad antitumor activity” (Clin Cancer Res, 2009)
Activity calls are given as the source filed them. The rule behind the calls is not given here.

How the values were obtained:
[1] = Volume of distribution at steady state in BomTac:NMRI-Foxn1nu mouse at 35 mg/kg, iv by HPLC-MS/MS analysis; type: ADME, organism-based; conditions: in vivo, read-out: Vdss
In short: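 Female nude mice, n = 3, single i.v. dose (vehicle 0.1 N HCl diluted with 0.9% NaCl, 10 mL/kg). BI 6727 measured in EDTA plasma at several times by HPLC-MS/MS with internal standard. Parameters came from noncompartmental analysis. Terminal half-life was taken from the last two time points after i.v. dosing.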

HCT-116 [2] = assay: Antitumor activity against human HCT-116 cells xenografted in BomTac:NMRI-Foxn1nu mouse assessed as mitotic index in small intestine at 40 mg/kg, iv; type: functional, organism-based
In short: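 Female nude mice bore s.c. HCT 116 tumors (~200 mm³) and received a single i.v. 40 mg/kg dose or vehicle (n=3 per group per time). Tumor, small intestine and large intestine were taken at 6, 24 and 48 h. Frozen sections were stained for pSer10 histone H3 (immunoperoxidase) or by TUNEL. Positive area was calculated as % of tumor cell area; Student's t test.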

[3] = Drug uptake in human HCT-116 cells xenografted in BomTac:NMRI-Foxn1nu mouse at 35 mg/kg, iv measured after 168 hrs by HPLC-MS/MS analysis; type: ADME, organism-based, Neoplasm; conditions: tumour (HCT-116 xenograft)
In short: (§1)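 Female nude mice bearing s.c. HCT 116 xenografts (2 × 10⁶ cells), n = 3 per time point, given a single i.v. dose. Tumor, organs and EDTA plasma collected at 1, 8, 24, 48, 96 and 168 h. Tissue extracts and plasma analysed by HPLC-MS/MS. Tissue nmol/mg converted to nmol/L assuming density 1.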

[4] = Oral bioavailability in dog by HPLC-MS/MS analysis; type: ADME, organism-based, Canis lupus familiaris; conditions: in vivo
[5] = Oral bioavailability in Wistar rat at 30 mg/kg by HPLC-MS/MS analysis; type: ADME, organism-based; conditions: in vivo
In short: (§2)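 Single oral gavage of BI 6727 suspended in 0.5% hydroxyethyl-cellulose (10 mL/kg) to female nude mice or male Wistar rats. EDTA plasma levels measured over time by HPLC-MS/MS with internal standard. AUC0-24 by trapezoidal rule. Parameters from noncompartmental analysis.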

[6] = Clearance in Wistar rat at 10 mg/kg, iv by HPLC-MS/MS analysis; type: ADME, organism-based; conditions: in vivo
In short: (§3)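 Male Wistar Crl:WI (Han) rats, n = 4, given a single 5-min i.v. infusion. BI 6727 measured in EDTA plasma at various times after the infusion started, by HPLC-MS/MS with internal standard. Parameters came from noncompartmental analysis. Terminal half-life was taken from the last two time points after i.v. dosing.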

[7] = AUC (0-24hrs) in BomTac:NMRI-Foxn1nu mouse at 50 mg/kg, po by HPLC-MS/MS analysis; type: ADME, organism-based; conditions: in vivo
In short: (§4)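 Single oral dose to female nude mice or male Wistar rats. EDTA plasma was collected over 24 h and quantified by LC-MS/MS after extraction with internal standard. AUC0-24 was calculated from the concentration-time profile by the trapezoidal rule using noncompartmental analysis.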

HCT-116 [8] = assay: Antitumor activity against human HCT-116 cells xenografted in BomTac:NMRI-Foxn1nu mouse assessed as tumor growth delay at 25 mg/kg, iv administered twice a week on consecutive days; type: functional, organism-based
In short: (§5)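 Female nude mice bore s.c. HCT 116 (2×10^6 cells), NCI-H460 (1×10^6 cells) or serially transplanted CXB1 tumor pieces. At ~50–100 mm³, mice were randomized into groups of 10 and dosed i.v. (0.1 N HCl/saline) or by gavage (0.5% hydroxyethyl-cellulose) at 10 mL/kg. Calipers read thrice weekly, volume = length×width²×π/6. T/C from median volumes on the last day.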

HCT-116 [9] = assay: Antitumor activity against human HCT-116 cells xenografted in BomTac:NMRI-Foxn1nu mouse assessed as tumor growth delay at 15 mg/kg, iv administered twice a week on consecutive days; type: functional, organism-based; conditions: time 7.0 day; in short: as §5
HCT-116 [10] = assay: Antitumor activity against human HCT-116 cells xenografted in BomTac:NMRI-Foxn1nu mouse assessed as tumor growth delay at 20 mg/kg, iv administered twice a week on consecutive days; type: functional, organism-based; in short: as §5
[11] = Cmax in Wistar rat at 10 mg/kg, iv by HPLC-MS/MS analysis; type: ADME, organism-based; conditions: in vivo; in short: as §3
[12] = Drug uptake in human HCT-116 cells xenografted in BomTac:NMRI-Foxn1nu mouse plasma at 35 mg/kg, iv measured after 168 hrs by HPLC-MS/MS analysis; type: ADME, organism-based; in short: as §1
[13] = AUC (0 to infinity) in Wistar rat at 10 mg/kg, iv by HPLC-MS/MS analysis; type: ADME, organism-based; conditions: in vivo
In short: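 Single i.v. dose: male Wistar rats (n=4) by 5-min infusion, female nude mice (n=3). EDTA plasma was sampled at various times and extracted with internal standard, NaOH, methanol/formic acid and acetonitrile. Analysis by LC-MS/MS (ESI+, C18, ammonium acetate pH 4.0/acetonitrile gradient). Noncompartmental parameters; AUC by trapezoidal rule.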

[14] = Half life in Wistar rat at 10 mg/kg, iv by HPLC-MS/MS analysis; type: ADME, organism-based; conditions: in vivo; in short: as §3
Raji = assay: Antimitotic activity against human Raji cells assessed as inhibition of cell proliferation incubated for 72 hrs by Alamar blue based fluorescence spectrophotometric analysis; type: functional
In short: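 Cancer cell lines were cultured per supplier instructions and exposed to various inhibitor concentrations for 72 h. Growth was read as Alamar blue conversion by fluorescence. EC50 (50% growth inhibition) was extrapolated from the dose-response curve fit.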

HCT-116 [15] = assay: Antitumor activity against human HCT-116 cells xenografted in BomTac:NMRI-Foxn1nu mouse assessed as T/C at 50 mg/kg, po administered once a week upto 6 weeks relative to control; type: functional; in short: as §5
[16] = Drug uptake in human HCT-116 cells xenografted in BomTac:NMRI-Foxn1nu mouse plasma at 35 mg/kg, iv measured after 1 hrs by HPLC-MS/MS analysis; type: ADME, organism-based; in short: as §1
[17] = Antitumor activity against human CXB1 cells xenografted in BomTac:NMRI-Foxn1nu mouse assessed as T/C at 15 mg/kg, iv administered twice a week upto 6 weeks relative to control; type: functional, CXB1 cell; in short: as §5
[18] = Drug uptake in human HCT-116 cells xenografted in BomTac:NMRI-Foxn1nu mouse at 35 mg/kg, iv measured after 8 hrs by HPLC-MS/MS analysis; type: ADME, organism-based, Neoplasm; conditions: tumour (HCT-116 xenograft); in short: as §1
[19] = AUC (0 to 24 hrs) in human HCT-116 cells xenografted in BomTac:NMRI-Foxn1nu mouse at 20 mg/kg, iv administered twice a week upto 6 weeks by HPLC-MS/MS analysis; type: ADME, organism-based; conditions: in vivo, 1008 h
[20] = AUC (0-24hrs) in Wistar rat at 30 mg/kg, po by HPLC-MS/MS analysis; type: ADME, organism-based; conditions: in vivo; in short: as §4
[21] = Cmax in BomTac:NMRI-Foxn1nu mouse at 50 mg/kg, po by HPLC-MS/MS analysis; type: ADME, organism-based; conditions: in vivo; in short: as §2
[22] = AUC (0 to 24 hrs) in human HCT-116 cells xenografted in BomTac:NMRI-Foxn1nu mouse at 30 mg/kg, iv administered once a week upto 6 weeks by HPLC-MS/MS analysis; type: ADME, organism-based; conditions: in vivo, 1008 h

CC[C@@H]1C(=O)N(C)c2cnc(Nc3ccc(C(=O)N[C@H]4CC[C@H](N5CCN(CC6CC6)CC5)CC4)cc3OC)nc2N1C(C)C [VOLASERTIB]
Vd [1]: 7.6 L/kg | Activity (HCT-116 [2]): inactive | concentration at 168 h [3]: 4 µM | bioavailability [4]: 53% | bioavailability [5]: 55% | clearance [6]: 0.534 L/h/kg | AUC(0-t) [7]: 58 µM·h | Activity (HCT-116 [8]): Active | Activity (HCT-116 [9]): Active | Activity (HCT-116 [10]): Active | Cmax [11]: 11.9 µM | concentration at 168 h [12]: 0.008 µM | AUC(0-inf) [13]: 30 µM·h | half-life [14]: 54 h | EC50 (Raji): 0.037 µM | T/C (HCT-116 [15]): 2% | concentration at 1 h [16]: 7 µM | T/C [17]: 12% | concentration at 8 h [18]: 32 µM | AUC [19]: 66 µM·h | AUC(0-t) [20]: 34 µM·h | Cmax [21]: 5.7 µM | AUC [22]: 52 µM·h
